Bioassay records (PubChem BioAssay)
T cruzi HTS – inhibitors of intracellular Trypanosoma cruzi. 22,000 compounds, 4.9% hits. activity score (inhibition), % at 5.01 µM. intracellular Trypanosoma cruzi in host cells, plate reader. AID 651903; in the data active = activity score above about 55%; inconclusive = no clear call, values can overlap the other calls;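 note: parasites and compound incubated about four days before reading; 0% = median of neutral control wells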
A1 apoptosis 2 – A1 inhibition read as caspase activation; 24,000 tested, under 10 active; MEF A1-2A-BIM cells, caspase-Glo luminescence, 3 h; percent of clofoctol response, DMSO zero; caspase activation, % (test concentration not listed); in the data active = caspase activation above about 5.9%; inconclusive = no clear call, values can overlap the other calls; inactive = below about 2.2%
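Material: mouse embryonic fibroblasts co-expressing A1 and BIM (A1-2A-BIM), primed for A1 dependence / Quantity: 2500 cells/well / Buffer or medium: RPMI-1640 growth medium with 10% FBS / Doses: 50 nL compound per well, pinned / Schedule: 3 h compound exposure at 37 °C / Signal: Caspase-Glo luminescence (DEVD substrate) / Measure: Caspase-3/7 activation, seen as rise in luminescence signal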
INS-1E rescue – preserves ATP levels in cytokine-treated INS-1E cells | INS-1E cytokine-induced death, ATP luminescence, 48 h; normalised: neutral wells 0, positive control 100 | protection from cytokine-induced ATP loss, % at 10 µM | 20,000 compounds, 0.1% hits;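 active = mean replicate protection from cytokine-induced ATP loss at least 50% and at least 75% of replicates each reaching 50%; inconclusive = meets only one of the two criteria, mean or replicate share; inactive = fails both the mean and replicate share criteria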
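Assay system: INS-1E rat cells / Quantity: 8000 cells per well / Medium: RPMI without phenol red, 5% FBS / Probe or stimulus: three-cytokine cocktail (IFN-γ, TNF-α, IL-1β) / Dosing: one compound concentration, pin transfer / Timing: 48 h co-treatment, 10 min post-lysis read / Technique: CellTiter-Glo luminescence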
* marks the source's active call; other numbers are inactive results; ? = inconclusive; . = no result given. This excerpt belongs to a sample that is enriched for hits.

SMILES	T cruzi HTS	A1 apoptosis 2	INS-1E rescue
Cc1ccc(S(=O)(=O)N(C)C[C@H]2Oc3ccc(NS(=O)(=O)c4cccs4)cc3CC(=O)N([C@H](C)CO)C[C@H]2C)cc1	72.3*	-0.8	-15.6
C[C@@H]1CCCCO[C@H](CN(C)CC2CCCCC2)[C@@H](C)CN([C@H](C)CO)C(=O)c2cc(NC(=O)Nc3ccc(F)cc3)ccc2O1	66.8*	0.2	-23.3
CC1(C)[C@H]2CC=C(/C=N\NC(=O)CCCCCCC(=O)O)[C@@H]1C2	-9.0	1.3	6.5
C[C@H](CO)N1C[C@H](C)[C@@H](CN(C)Cc2ccc(-c3ccccc3)cc2)Oc2c(NC(=O)C3CC3)cccc2C1=O	69.1*	.	-52.7
C[C@H](CO)N1C[C@H](C)[C@H](CN(C)Cc2ccc(-c3ccccc3)cc2)Oc2c(NC(=O)C3CC3)cccc2C1=O	-13.2	1.7	-24.7
C[C@H]1CN([C@@H](C)CO)C(=O)c2cccc(NS(=O)(=O)c3ccc(Cl)cc3)c2O[C@H]1CN(C)Cc1ccc(Oc2ccccc2)cc1	43.5	.	-20.3
COc1ccc(NC(=O)Nc2ccc3c(c2)C(=O)N([C@H](C)CO)C[C@H](C)[C@H](CN(C)Cc2ccc(Cl)c(Cl)c2)OCCCC[C@@H](C)O3)cc1	63.8*	.	-27.5
C[C@@H]1CCCCO[C@H](CN(C)S(=O)(=O)c2ccc(Cl)cc2)[C@H](C)CN([C@H](C)CO)C(=O)c2cc(NS(=O)(=O)c3ccc(Cl)cc3)ccc2O1	.	-1.7	.
O=C1N(Cc2ccccc2)Cc2ccccc2[C@H]2OC(c3ccc(OCCCO)cc3)=N[C@@]12CCS(=O)(=O)c1ccccc1	.	-1.0	.
C[C@H](CO)N1C[C@H](C)[C@H](CN(C)Cc2ccc(C(F)(F)F)cc2)Oc2c(NC(=O)C3CCCCC3)cccc2C1=O	1.5	.	-28.1
COC(=O)CCCCCCC(=O)N/N=C/c1ccc2c(c1)CCO2	-5.2	.	-3.4
O=C(CCCCCC(=O)Nc1ccccc1O)N/N=C/c1cccnc1	.	2.9	.
Cc1ncc(CO)c(/C=N/NC(=O)CCCCCC(=O)O)c1O	-18.4	0.6	0.0
O=C1O[C@H](c2ccccc2)[C@H](c2ccccc2)N2[C@H]1[C@@H](C(=O)N1CCN(c3ncccn3)CC1)[C@]1(C(=O)Nc3ccccc31)[C@H]2c1ccccc1OCCO	.	-0.8	.
C[C@H]1CN([C@@H](C)CO)C(=O)c2cccc(NC(=O)C3CCCCC3)c2O[C@@H]1CN(C)S(=O)(=O)c1ccccc1	5.4	.	1.6
C[C@@H]1CN([C@H](C)CO)C(=O)c2cccc(NC(=O)Nc3ccc(F)cc3)c2O[C@H]1CN(C)Cc1ccc(-c2ccccc2)cc1	-13.1	0.5	-0.5
C[C@H](CO)N1C[C@H](C)[C@@H](CN(C)Cc2ccc(C(=O)Nc3ccccc3N)cc2)Oc2c(NC(=O)Nc3ccc(F)cc3)cccc2C1=O	52.4	.	-8.8
C[C@@H]1CN([C@@H](C)CO)C(=O)Cc2cc(NC(=O)Nc3ccc(C(F)(F)F)cc3)ccc2O[C@@H]1CN(C)C(=O)Nc1ccc(C(F)(F)F)cc1	76.1*	1.0	-11.3
C[C@@H]1CN([C@@H](C)CO)C(=O)Cc2cc(NS(=O)(=O)c3ccc(Cl)cc3)ccc2O[C@H]1CN(C)Cc1ccc2c(c1)OCO2	.	-0.5	.
C[C@@H]1CN([C@H](C)CO)C(=O)c2cccc(NC(=O)Nc3ccc(C(F)(F)F)cc3)c2O[C@H]1CN(C)Cc1ccc2c(c1)OCO2	80.0*	-0.9	-57.7
C[C@@H]1CN([C@H](C)CO)C(=O)c2cccc(NC(=O)Nc3ccccc3)c2O[C@H]1CN(C)Cc1ccc(C(=O)O)cc1	-13.9	-0.1	10.1
O=C(NO)c1cccc(C(=O)N/N=C/c2cc3ccccc3n2S(=O)(=O)c2ccccc2)c1	-22.6	.	-4.0
C[C@@H]1CN([C@H](C)CO)C(=O)Cc2cc(NC(=O)Nc3ccc(C(F)(F)F)cc3)ccc2O[C@H]1CN(C)CC1CC1	7.8	-0.3	-11.1
C=C/C=C/[C@@H]1C(=C)CN([C@@H](Cc2ccc(N=[N+]=[N-])cc2)C(=O)OC)[C@H]1[C@@H](O)Cc1ccccc1	.	2.0	.
C[C@H]1CN([C@@H](C)CO)C(=O)Cc2cc(NC(=O)Nc3ccc(F)cc3)ccc2O[C@H]1CN(C)Cc1ccc(C(=O)Nc2ccccc2N)cc1	56.5*	-1.0	-5.9
SMILES	T cruzi HTS	A1 apoptosis 2	INS-1E rescue
C[C@H](CO)N1C[C@H](C)[C@H](CN(C)Cc2ccccc2)Oc2ccc(NC(=O)Nc3ccccc3)cc2CC1=O	-6.9	2.3	2.9
C[C@@H]1CN([C@H](C)CO)C(=O)c2cccc(NS(=O)(=O)c3ccccc3)c2O[C@@H]1CN(C)Cc1ccc(-c2ccccc2)cc1	14.1	.	-11.1
O=C(N/N=C/c1c(O)ccc2ccccc12)c1ccccn1	.	0.0	.
CCn1c2ccccc2c2cc(/C=N/NC(=O)CCCCCC(=O)Nc3ccccc3O)ccc21	.	0.1	.
C[C@H]1CN([C@@H](C)CO)C(=O)c2cc(NS(=O)(=O)c3ccc(Cl)cc3)ccc2O[C@@H]1CN(C)Cc1ccc(C(F)(F)F)cc1	57.9*	-0.9	-22.9
C[C@@H]1CN([C@H](C)CO)C(=O)c2cccc(NC(=O)c3ccncc3)c2O[C@@H]1CN(C)Cc1ccc(Oc2ccccc2)cc1	81.0*	-1.2	-15.9
O=C1O[C@H](c2ccccc2)[C@H](c2ccccc2)N2[C@H]1[C@@H](C(=O)O)[C@]1(C(=O)Nc3ccc(C#CC4(O)CCCCCC4)cc31)[C@H]2c1ccc(O)cc1	.	0.2	.
C[C@@H]1CN([C@@H](C)CO)C(=O)Cc2cc(NC(=O)Nc3ccc(F)cc3)ccc2O[C@H]1CN(C)Cc1ccc(C(F)(F)F)cc1	.	-0.9	.
C[C@@H]1CCCCO[C@H](CN(C)Cc2ccc(C(=O)Nc3ccccc3N)cc2)[C@@H](C)CN([C@H](C)CO)C(=O)c2cc(NS(=O)(=O)c3ccccc3)ccc2O1	.	-1.3	.
C[C@H]1CN([C@@H](C)CO)C(=O)Cc2cc(NS(=O)(=O)c3ccc(Cl)cc3)ccc2O[C@@H]1CN(C)Cc1ccc(-c2ccccc2)cc1	61.5*	.	2.6
C[C@H]1CN([C@@H](C)CO)C(=O)Cc2cc(NC(=O)Nc3ccc(C(F)(F)F)cc3)ccc2O[C@@H]1CN(C)CC1CC1	-29.5	0.9	4.3
C[C@@H]1CCCCO[C@H](CN(C)C(=O)Nc2ccc(F)cc2)[C@@H](C)CN([C@H](C)CO)C(=O)c2cc(NC(=O)Nc3ccc(F)cc3)ccc2O1	59.3*	0.2	-3.2
C[C@@H]1CN([C@@H](C)CO)C(=O)Cc2cc(NC(=O)Nc3ccc(F)cc3)ccc2O[C@@H]1CN(C)Cc1ccc(C(F)(F)F)cc1	79.8*	.	-32.0
CC(C)(C)OC(=O)NC/C=N/NC(=O)CCCCCCC(=O)O	-16.9	0.6	11.3
C[C@H](CO)N1C[C@H](C)[C@H](CN(C)Cc2ccc(C(=O)O)cc2)Oc2ccc(NC(=O)Nc3cccc4ccccc34)cc2CC1=O	1.9	-0.3	4.6
C[C@H]1CN([C@@H](C)CO)C(=O)c2cc(NS(=O)(=O)c3ccc(F)cc3)ccc2O[C@H]1CN(C)Cc1ccc(C(F)(F)F)cc1	54.6*	.	.
O=C(CCCCCC(=O)Nc1ccccc1O)N/N=C/c1ccc([N+](=O)[O-])s1	.	0.1	.
C[C@@H]1CCCCO[C@@H](CN(C)CC2CCCCC2)[C@@H](C)CN([C@H](C)CO)C(=O)c2cc(NC(=O)Nc3cccc4ccccc34)ccc2O1	66.7*	.	-31.8
O=C(N/N=C/c1nccs1)c1ccccn1	-25.3	-0.8	-87.2
C[C@@H]1CN([C@@H](C)CO)C(=O)c2cccc(NC(=O)Nc3ccc(C(F)(F)F)cc3)c2O[C@@H]1CN(C)Cc1ccc(-c2ccccc2)cc1	64.9*	.	-86.0
